Assay results from different studies.
Compare with care: the assays were run in different laboratories.
SLC10A2: Ileal sodium/bile acid cotransporter (SLC10A2, Homo sapiens, UniProt Q12908)
AHR: Aryl hydrocarbon receptor (AHR, Homo sapiens, UniProt P35869)

| SMILES | target | test | setting | endpoint | value |
| --- | --- | --- | --- | --- | --- |
| CC[C@H](C)C(=O)O[C@H]1C[C@H](O)C=C2C=C[C@H](C)[C@H](CC[C@@H](O)C[C@@H](O)CC(=O)O)[C@H]21 | SLC10A2 | transporter uptake, inhibitor | – | Ki | 1360 µM |
| Cc1cc2nc3c(=O)[nH]c(=O)nc-3n(C[C@H](O)[C@H](O)[C@H](O)COP(=O)(O)OP(=O)(O)OC[C@H]3O[C@@H](n4cnc5c(N)ncnc54)[C@H](O)[C@@H]3O)c2cc1C | Splicing factor 1 (Homo sapiens, UniProt Q15637) | binding | lysate | Kd | 0.842 µM |
| CC(C)c1cc(C2CCCN2C(=O)c2cc(-c3ccc4c(c3)OCO4)on2)no1 (stereo not drawn) | Cannabinoid receptor 2 (CNR2, Homo sapiens, UniProt P34972) | cAMP, agonist, TR-FRET | – | EC50 | 0.01 µM |
| O=C(c1ccccn1)c1c[nH]c2ccccc12 | AHR | reporter gene, agonist, luciferase | – | EC50 | > 0.01 µM |
| C=CCSCC1Nc2cc(Cl)c(S(N)(=O)=O)cc2S(=O)(=O)N1 (stereo not drawn) | SLC10A2 | transporter uptake, inhibitor | – | Ki | 391 µM |
| CSCC[C@H](NC(=O)[C@@H](NC(=O)[C@@H](N)Cc1ccc(O)cc1)C(C)C)C(=O)NCC(=O)N[C@@H](Cc1c[nH]cn1)C(=O)N[C@@H](Cc1ccccc1)C(=O)O | Melanocortin receptor 5 (MC5R, Homo sapiens, UniProt P33032) | reporter gene, agonist | – | EC50 | > 100 µM |
| NS(=O)(=O)c1cc2c(cc1Cl)N=CNS2(=O)=O | SLC10A2 | transporter uptake, inhibitor | – | Ki | 1220 µM |
| CCOC(=O)c1cccc(C(=O)c2c[nH]c3ccccc23)n1 | AHR | reporter gene, agonist, luciferase | – | EC50 | 1.11 µM |
| C[C@]12C=CC(=O)C=C1CC[C@@H]1[C@@H]2C(=O)C[C@@]2(C)[C@H]1CC[C@]2(O)C(=O)CO | SLC10A2 | transporter uptake, inhibitor | – | Ki | 1480 µM |
| COc1ccccc1C(=O)c1c[nH]c2ccccc12 | AHR | reporter gene, agonist, luciferase | – | EC50 | > 10 µM |
| O=C(CCCCCCNC(=O)c1cnc(N(c2ccccc2)c2ccccc2)nc1)NO | Polyamine deacetylase HDAC10 (HDAC10, Homo sapiens, UniProt Q969S8) | cell-free assay | – | Kd | 0.456 µM |
| O=C(c1cccc(Cl)n1)c1c[nH]c2ccccc12 | AHR | reporter gene, agonist, luciferase | – | EC50 | 0.178 µM |
| O=C(N[C@H]1COC(=O)[C@@H](NC(=O)c2cccc(O)c2O)COC(=O)[C@@H](NC(=O)c2cccc(O)c2O)COC1=O)c1cccc(O)c1O | Neutrophil gelatinase-associated lipocalin (LCN2, Homo sapiens, UniProt P80188, C107S) | binding, fluorescence | pH 5.5 | Kd | 0.0055 µM |
| COC(=O)c1cccc(C(=O)c2c[nH]c3c4c(ccc23)CCC4)n1 | AHR | reporter gene, agonist, luciferase | – | EC50 | 0.031 µM |
| CCOC(=O)C1=C(C)NC(C)=C(C(=O)OC)C1c1cccc([N+](=O)[O-])c1 (stereo not drawn) | SLC10A2 | transporter uptake, inhibitor | – | Ki | 34.1 µM |
